Laboratory results: ChEMBL document CHEMBL1130239, “Synthesis and evaluation of (S)-4-(3-(2'-[11C]isopropylamino)-2-hydroxypropoxy) -2H-benzimidazol -2-one ((S)-[11C]CGP 12388) and (S)-4-(3-((1'-[18F]-fluoroisopropyl)amino)-2-hydroxypropoxy) -2H- benzimidazol-2-one ((S)-[18F]fluoro-CGP 12388) for visualization of beta-adrenoceptors with positron …” (J Med Chem, 1997)

Legend:
[1] = organism: Rattus norvegicus; test: Biodistribution of [11C]-CGP- 12388 (10 minutes post injection) in cortex of male wistar rats; format: ADME, organism-based; conditions: in vivo
How it was run: (§1)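 Male Wistar rats (200 ± 20 g) under pentobarbital anesthesia (60 mg/kg ip) got iv saline (controls, n = 4) or 500 μg (±)-propranolol (blocking, n = 4) <1 min before the tracer. Tracer dose was 1 MBq (30 pmol) in 0.3 mL. Rats were killed by heart extirpation at 10 min and tissues counted. Plasma was spun 3 min at 1000g. Uptake is given as DAR, mean ± SD.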

[2] = organism: Rattus norvegicus; test: Biodistribution of [11C]-CGP- 12388 (60 minutes post injection) in plasma of male wistar rats; format: ADME, organism-based; conditions: in vivo, 1 h
How it was run: (§2)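 Wistar males (200 ± 20 g) were given pentobarbital 60 mg/kg ip, plus 15-20 mg/kg if needed before dissection. Saline controls (n = 6) or 500 μg (±)-propranolol iv blocking rats (n = 4) were pretreated <1 min before 1 MBq (30 pmol) tracer in 0.3 mL. Sacrifice and dissection were at 60 min. DAR = (cpm/g tissue)/(injected cpm/g body weight); mean ± SD.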

[3] = organism: Rattus norvegicus; test: Biodistribution of [11C]-CGP- 12388 (60 minutes post injection) in kidney of male wistar rats; format: ADME, organism-based; conditions: in vivo, 1 h; how it was run: as §2
[4] = organism: Rattus norvegicus; test: Biodistribution of [11C]-CGP- 12388 (10 minutes post injection) in lung of male wistar rats; format: ADME, organism-based; conditions: in vivo; how it was run: as §1
[5] = organism: Rattus norvegicus; test: Biodistribution of [11C]-CGP- 12388 (10 minutes post injection) in red blood cells of male wistar rats; format: ADME, organism-based; conditions: in vivo; how it was run: as §1
[6] = organism: Rattus norvegicus; test: Biodistribution of [11C]-CGP- 12388 (10 minutes post injection) in muscle of male wistar rats; format: ADME, organism-based, Muscle tissue; conditions: in vivo; how it was run: as §1
[7] = Partition coefficient (logP); format: physicochemical; conditions: octanol/water
How it was run: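 50-100 μCi of tracer in 0.1 M phosphate buffer pH 7.4 (5 mL) plus n-octanol (5 mL). Shaken vigorously for 30 min at 37 °C, five mixtures. 100 μL of each layer gamma-counted. log P from the octanol/water count ratio, n = 5. A calculated value was also obtained with Pallas 1.2.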

[8] = organism: Rattus norvegicus; test: Biodistribution of [11C]-CGP- 12388 (10 minutes post injection) in spleen of male wistar rats; format: ADME, organism-based; conditions: in vivo; how it was run: as §1
[9] = organism: Rattus norvegicus; test: Biodistribution of [11C]-CGP- 12388 (10 minutes post injection) in fat of male wistar rats; format: ADME, organism-based, Adipose tissue; conditions: in vivo; how it was run: as §1
[10] = organism: Rattus norvegicus; test: Biodistribution of [11C]-CGP- 12388 (60 minutes post injection) in trachea of male wistar rats; format: ADME, organism-based; conditions: in vivo, 1 h; how it was run: as §2
[11] = organism: Rattus norvegicus; test: Biodistribution of [11C]-CGP- 12388 (10 minutes post injection) in heart of male wistar rats; format: ADME, organism-based; conditions: in vivo; how it was run: as §1
[12] = organism: Rattus norvegicus; test: Biodistribution of [11C]-CGP- 12388 (60 minutes post injection) in liver of male wistar rats; format: ADME, organism-based; conditions: in vivo, 1 h; how it was run: as §2
[13] = organism: Rattus norvegicus; test: Biodistribution of [11C]-CGP- 12388 (10 minutes post injection) in kidney of male wistar rats; format: ADME, organism-based; conditions: in vivo; how it was run: as §1
[14] = organism: Rattus norvegicus; test: Biodistribution of [11C]-CGP- 12388 (10 minutes post injection) in trachea of male wistar rats; format: ADME, organism-based; conditions: in vivo; how it was run: as §1
[15] = organism: Rattus norvegicus; test: Biodistribution of [11C]-CGP- 12388 (10 minutes post injection) in liver of male wistar rats; format: ADME, organism-based; conditions: in vivo; how it was run: as §1
[16] = organism: Rattus norvegicus; test: Biodistribution of [11C]-CGP- 12388 (60 minutes post injection) in cerebellum of male wistar rats; format: ADME, organism-based; conditions: in vivo, 1 h; how it was run: as §2
[17] = organism: Rattus norvegicus; test: Biodistribution of [11C]-CGP- 12388 (10 minutes post injection) in bone of male wistar rats; format: ADME, organism-based, Bone element; conditions: in vivo; how it was run: as §1
[18] = organism: Rattus norvegicus; test: Biodistribution of [11C]-CGP- 12388 (60 minutes post injection) in heart of male wistar rats; format: ADME, organism-based; conditions: in vivo, 1 h; how it was run: as §2
[19] = organism: Rattus norvegicus; test: Biodistribution of [11C]-CGP- 12388 (60 minutes post injection) in bone of male wistar rats; format: ADME, organism-based, Bone element; conditions: in vivo, 1 h; how it was run: as §2
[20] = organism: Rattus norvegicus; test: Biodistribution of [11C]-CGP- 12388 (10 minutes post injection) in intestine of male wistar rats; format: ADME, organism-based; conditions: in vivo; how it was run: as §1
[21] = organism: Rattus norvegicus; test: Biodistribution of [11C]-CGP- 12388 (60 minutes post injection) in lung of male wistar rats; format: ADME, organism-based; conditions: in vivo, 1 h; how it was run: as §2
[22] = organism: Rattus norvegicus; test: Biodistribution of [11C]-CGP- 12388 (60 minutes post injection) in spleen of male wistar rats; format: ADME, organism-based; conditions: in vivo, 1 h; how it was run: as §2
[23] = organism: Rattus norvegicus; test: Biodistribution of [11C]-CGP- 12388 (60 minutes post injection) in fat of male wistar rats; format: ADME, organism-based, Adipose tissue; conditions: in vivo, 1 h; how it was run: as §2
[24] = organism: Rattus norvegicus; test: Biodistribution of [11C]-CGP- 12388 (60 minutes post injection) in red blood cells of male wistar rats; format: ADME, organism-based; conditions: in vivo, 1 h; how it was run: as §2
[25] = organism: Rattus norvegicus; test: Biodistribution of [11C]-CGP- 12388 (60 minutes post injection) in muscle of male wistar rats; format: ADME, organism-based, Muscle tissue; conditions: in vivo, 1 h; how it was run: as §2
[26] = organism: Rattus norvegicus; test: Biodistribution of [11C]-CGP- 12388 (60 minutes post injection) in intestine bone of male wistar rats; format: ADME, organism-based; conditions: in vivo, 1 h, in the assay text read “intestine” for “intestine bone”; how it was run: as §2
[27] = organism: Rattus norvegicus; test: Biodistribution of [11C]-CGP- 12388 (60 minutes post injection) in cortex of male wistar rats; format: ADME, organism-based; conditions: in vivo, 1 h; how it was run: as §2
[28] = organism: Rattus norvegicus; test: Biodistribution of [11C]-CGP- 12388 (10 minutes post injection) in cerebellum of male wistar rats; format: ADME, organism-based; conditions: in vivo; how it was run: as §1
[29] = organism: Rattus norvegicus; test: Biodistribution of [11C]-CGP- 12388 (10 minutes post injection) in plasma of male wistar rats; format: ADME, organism-based; conditions: in vivo; how it was run: as §1

DAR [1]: 0.07
DAR [2]: 0.4
DAR [3]: 0.94
DAR [4]: 1.26
DAR [5]: 0.7
DAR [6]: 0.23
logP [7]: -0.64
DAR [8]: 0.78
DAR [9]: 0.16
DAR [10]: 0.86
DAR [11]: 0.72
DAR [12]: 0.68
DAR [13]: 2.44
DAR [14]: 0.7
DAR [15]: 1.65
DAR [16]: 0.26
DAR [17]: 0.2
DAR [18]: 0.76
DAR [19]: 0.23
DAR [20]: 0.55
DAR [21]: 0.88
DAR [22]: 0.49
DAR [23]: 0.26
DAR [24]: 0.49
DAR [25]: 0.36
DAR [26]: 1.14
DAR [27]: 0.25
DAR [28]: 0.09
DAR [29]: 0.5
Compound: C[11CH](C)NC[C@H](O)COc1cccc2[nH]c(O)nc12
